Assays:
Assay type in all cases: functional
HCT-15 = test: Growth inhibition of human HCT15 cells after 48 hrs by sulforhodamine B assay; conditions: HCT-15, 48 h
In short: (§1)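 NCI 60-cell-line screen. Compounds tested at five 10-fold dilutions from 10^-4 to 10^-8 M. Cells exposed for the last 48 h of a 72 h incubation, growth estimated by sulforhodamine B protein assay. GI50 is the concentration giving 50% growth inhibition. Values beyond the tested range are expressed as greater or lesser than the extreme concentration.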

MDA-MB-231 = test: Growth inhibition of human MDA-MB-231 cells after 48 hrs by sulforhodamine B assay; conditions: MDA-MB-231, 48 h; in short: as §1
[1] = Growth inhibition of human NCI-ADR-RES cells after 48 hrs by sulforhodamine B assay; in short: as §1
A498 = test: Growth inhibition of human A498 cells after 48 hrs by sulforhodamine B assay; conditions: A498, 48 h; in short: as §1
CCRF-CEM = test: Growth inhibition of human CCRF-CEM cells after 48 hrs by sulforhodamine B assay; in short: as §1
MDA-MB-468 = test: Growth inhibition of human MDA-MB-468 cells after 48 hrs by sulforhodamine B assay; conditions: MDA-MB-468, 48 h; in short: as §1
[2] = Growth inhibition of human BT549 cells after 48 hrs by sulforhodamine B assay; conditions: BT-549, 48 h; in short: as §1
CAKI-1 = test: Growth inhibition of human CAKI-1 cells after 48 hrs by sulforhodamine B assay; conditions: CAKI-1, 48 h; in short: as §1
A549 = test: Growth inhibition of human A549 cells after 48 hrs by sulforhodamine B assay; conditions: A549, 48 h; in short: as §1
HT-29 = test: Growth inhibition of human HT-29 cells after 48 hrs by sulforhodamine B assay; conditions: HT-29, 48 h; in short: as §1
HL-60(TB) = test: Growth inhibition of human HL-60(TB) cells after 48 hrs by sulforhodamine B assay; conditions: HL-60, 48 h
In short: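 NCI 60-cell-line screen, HL-60(TB) included. Compound given at five 10-fold dilutions from 10^-4 to 10^-8 M. Cells exposed for the last 48 h of a 72 h incubation. Growth or viability estimated by sulforhodamine B protein assay. GI50 is the concentration giving 50% growth inhibition. Values outside the tested range are reported as greater or less than the highest or lowest concentration.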

[3] = Growth inhibition of human HCC2998 cells after 48 hrs by sulforhodamine B assay; conditions: HCC 2998, 48 h; in short: as §1
NCI-H322M = test: Growth inhibition of human NCI-H322M cells after 48 hrs by sulforhodamine B assay; in short: as §1
UO-31 = test: Growth inhibition of human UO31 cells after 48 hrs by sulforhodamine B assay; conditions: UO-31, 48 h
U-251 = test: Growth inhibition of human U251 cells after 48 hrs by sulforhodamine B assay; conditions: U-251, 48 h
SK-MEL-5 = test: Growth inhibition of human SK-MEL-5 cells after 48 hrs by sulforhodamine B assay; conditions: SK-MEL-5, 48 h
MDA-MB-435 = test: Growth inhibition of human MDA-MB-435 cells after 48 hrs by sulforhodamine B assay; conditions: MDA-MB-435, 48 h; in short: as §1
NCI-H522 = test: Growth inhibition of human NCI-H522 cells after 48 hrs by sulforhodamine B assay; conditions: NCI-H522, 48 h; in short: as §1
UACC-62 = test: Growth inhibition of human UACC62 cells after 48 hrs by sulforhodamine B assay; conditions: UACC-62, 48 h
HOP-62 = test: Growth inhibition of human HOP62 cells after 48 hrs by sulforhodamine B assay; conditions: HOP-62, 48 h; in short: as §1
NCI-H226 = test: Growth inhibition of human NCI-H226 cells after 48 hrs by sulforhodamine B assay; conditions: NCI-H226, 48 h; in short: as §1
Malme-3M = test: Growth inhibition of human MALME-3M cells after 48 hrs by sulforhodamine B assay; in short: as §1
[4] = Growth inhibition of human SF295 cells after 48 hrs by sulforhodamine B assay; conditions: SF-295, 48 h
[5] = Growth inhibition of human SF539 cells after 48 hrs by sulforhodamine B assay; conditions: SF-539, 48 h
786-0 = test: Growth inhibition of human 786-0 cells after 48 hrs by sulforhodamine B assay; conditions: 786-0, 48 h; in short: as §1
SNB-19 = test: Growth inhibition of human SNB19 cells after 48 hrs by sulforhodamine B assay; conditions: SNB-19, 48 h
SF-268 = test: Growth inhibition of human SF268 cells after 48 hrs by sulforhodamine B assay; conditions: SF-268, 48 h
M14 = test: Growth inhibition of human M14 cells after 48 hrs by sulforhodamine B assay; conditions: M14, 48 h; in short: as §1
K562 = test: Growth inhibition of human K562 cells after 48 hrs by sulforhodamine B assay; conditions: K562, 48 h; in short: as §1
PC-3 = test: Growth inhibition of human PC3 cells after 48 hrs by sulforhodamine B assay; conditions: PC-3, 48 h
UACC-257 = test: Growth inhibition of human UACC257 cells after 48 hrs by sulforhodamine B assay; conditions: UACC-257, 48 h
SW-620 = test: Growth inhibition of human SW620 cells after 48 hrs by sulforhodamine B assay; conditions: SW-620, 48 h
[6] = Growth inhibition of human MOLT4 cells after 48 hrs by sulforhodamine B assay; conditions: MOLT-4, 48 h; in short: as §1
IGROV-1 = test: Growth inhibition of human IGROV1 cells after 48 hrs by sulforhodamine B assay; conditions: IGROV-1, 48 h; in short: as §1
NCI-H23 = test: Growth inhibition of human NCI-H23 cells after 48 hrs by sulforhodamine B assay; conditions: NCI-H23, 48 h; in short: as §1
SN12C = test: Growth inhibition of human SN12C cells after 48 hrs by sulforhodamine B assay
OVCAR-3 = test: Growth inhibition of human OVCAR3 cells after 48 hrs by sulforhodamine B assay; conditions: OVCAR-3, 48 h; in short: as §1
NCI-H460 = test: Growth inhibition of human NCI-H460 cells after 48 hrs by sulforhodamine B assay; conditions: NCI-H460, 48 h; in short: as §1
[7] = Growth inhibition of human COLO205 cells after 48 hrs by sulforhodamine B assay; conditions: COLO 205, 48 h; in short: as §1
OVCAR-5 = test: Growth inhibition of human OVCAR5 cells after 48 hrs by sulforhodamine B assay; conditions: OVCAR-5, 48 h
T47D = test: Growth inhibition of human T47D cells after 48 hrs by sulforhodamine B assay
ACHN = test: Growth inhibition of human ACHN cells after 48 hrs by sulforhodamine B assay; in short: as §1
[8] = Growth inhibition of human EKVX cells after 48 hrs by sulforhodamine B assay; in short: as §1
OVCAR-8 = test: Growth inhibition of human OVCAR8 cells after 48 hrs by sulforhodamine B assay; conditions: OVCAR-8, 48 h
TK-10 = test: Growth inhibition of human TK10 cells after 48 hrs by sulforhodamine B assay; conditions: TK-10, 48 h

CC(=O)/C(=C\c1c(-c2ccccc2)[nH]c2ccccc12)S(C)(=O)=O
GI50 (HCT-15): 2000 nM
GI50 (MDA-MB-231): 5500 nM
GI50 [1]: 2100 nM
GI50 (A498): 3900 nM
GI50 (CCRF-CEM): 4700 nM
GI50 (MDA-MB-468): 1800 nM
GI50 [2]: 2400 nM
GI50 (CAKI-1): 5600 nM
GI50 (A549): 7300 nM
GI50 (HT-29): 1600 nM
GI50 (HL-60(TB)): 2600 nM
GI50 [3]: 8000 nM
GI50 (NCI-H322M): 9600 nM
GI50 (UO-31): 5800 nM
GI50 (U-251): 2900 nM
GI50 (SK-MEL-5): 1900 nM
GI50 (MDA-MB-435): 415 nM
GI50 (NCI-H522): 3600 nM
GI50 (UACC-62): 3200 nM
GI50 (HOP-62): 12100 nM
GI50 (NCI-H226): 27100 nM
GI50 (Malme-3M): 4800 nM
GI50 [4]: 3900 nM
GI50 [5]: 1900 nM
GI50 (786-0): 3500 nM
GI50 (SNB-19): 3400 nM
GI50 (SF-268): 4200 nM
GI50 (M14): 1600 nM
GI50 (K562): 679 nM
GI50 (PC-3): 4500 nM
GI50 (UACC-257): 43800 nM
GI50 (SW-620): 2100 nM
GI50 [6]: 4400 nM
GI50 (IGROV-1): 8300 nM
GI50 (NCI-H23): 4000 nM
GI50 (SN12C): 6900 nM
GI50 (OVCAR-3): 2300 nM
GI50 (NCI-H460): 2800 nM
GI50 [7]: 3000 nM
GI50 (OVCAR-5): 16100 nM
GI50 (T47D): 2300 nM
GI50 (ACHN): 5800 nM
GI50 [8]: 6400 nM
GI50 (OVCAR-8): 5200 nM
GI50 (TK-10): 13500 nM

CC(=O)/C(=C\c1c(-c2ccccc2)[nH]c2ccccc12)S(=O)(=O)c1ccccc1
GI50 (HCT-15): 836 nM
GI50 (MDA-MB-231): 1700 nM
GI50 [1]: 520 nM
GI50 (A498): 2000 nM
GI50 (CCRF-CEM): 1400 nM
GI50 (MDA-MB-468): 1700 nM
GI50 [2]: 1900 nM
GI50 (CAKI-1): 2400 nM
GI50 (A549): 7200 nM
GI50 (HT-29): 589 nM
GI50 (HL-60(TB)): 1700 nM
GI50 [3]: 1400 nM
GI50 (NCI-H322M): 6100 nM
GI50 (UO-31): 1600 nM
GI50 (U-251): 1200 nM
GI50 (SK-MEL-5): 832 nM
GI50 (MDA-MB-435): 295 nM
GI50 (NCI-H522): 1300 nM
GI50 (UACC-62): 1000 nM
GI50 (HOP-62): 1200 nM
GI50 (NCI-H226): 1900 nM
GI50 (Malme-3M): 2100 nM
GI50 [4]: 2400 nM
GI50 [5]: 1300 nM
GI50 (786-0): 1600 nM
GI50 (SNB-19): 6100 nM
GI50 (SF-268): 3400 nM
GI50 (M14): 521 nM
GI50 (K562): 442 nM
GI50 (PC-3): 2500 nM
GI50 (UACC-257): 2200 nM
GI50 (SW-620): 778 nM
GI50 [6]: 1600 nM
GI50 (IGROV-1): 1500 nM
GI50 (NCI-H23): 1600 nM
GI50 (SN12C): 1900 nM
GI50 (OVCAR-3): 1600 nM
GI50 (NCI-H460): 1100 nM
GI50 [7]: 1700 nM
GI50 (OVCAR-5): 2000 nM
GI50 (T47D): 1400 nM
GI50 (ACHN): 1800 nM
GI50 [8]: 3300 nM
GI50 (OVCAR-8): 2500 nM
GI50 (TK-10): 3800 nM

COc1ccc(-c2[nH]c3ccccc3c2C=C(C#N)C#N)cc1
GI50 (HCT-15): 593 nM
GI50 (MDA-MB-231): 562 nM
GI50 [1]: 343 nM
GI50 (A498): 458 nM
GI50 (CCRF-CEM): 352 nM
GI50 (MDA-MB-468): 418 nM
GI50 [2]: 769 nM
GI50 (CAKI-1): 679 nM
GI50 (A549): 700 nM
GI50 (HT-29): 354 nM
GI50 (HL-60(TB)): 271 nM
GI50 [3]: 751 nM
GI50 (NCI-H322M): 490 nM
GI50 (UO-31): 2800 nM
GI50 (U-251): 483 nM
GI50 (SK-MEL-5): 350 nM
GI50 (MDA-MB-435): 128 nM
GI50 (NCI-H522): 798 nM
GI50 (UACC-62): 357 nM
GI50 (HOP-62): 1200 nM
GI50 (NCI-H226): 1100 nM
GI50 (Malme-3M): 874 nM
GI50 [4]: 336 nM
GI50 [5]: 263 nM
GI50 (786-0): 720 nM
GI50 (SNB-19): 1800 nM
GI50 (SF-268): 709 nM
GI50 (M14): 295 nM
GI50 (K562): 343 nM
GI50 (PC-3): 547 nM
GI50 (UACC-257): 424 nM
GI50 (SW-620): 440 nM
GI50 [6]: 578 nM
GI50 (IGROV-1): 1400 nM
GI50 (NCI-H23): 600 nM
GI50 (SN12C): 1200 nM
GI50 (OVCAR-3): 265 nM
GI50 (NCI-H460): 359 nM
GI50 [7]: 223 nM
GI50 (OVCAR-5): 1800 nM
GI50 (T47D): 481 nM
GI50 (ACHN): 2300 nM
GI50 [8]: 656 nM
GI50 (OVCAR-8): 1200 nM
GI50 (TK-10): 925 nM

— ChEMBL document CHEMBL3616442, “Unconventional Knoevenagel-type indoles: Synthesis and cell-based studies for the identification of pro-apoptotic agents” (Eur J Med Chem, 2015)
